From PMC3706105 (Breast cancer research and treatment, 2012) come the findings set out here.

The subject of data set [1] is MCF-7. As to the kind of experiment: Cell cycle analysis. The class given is cell-based, human. The following applies: MCF-7, 10ppm, 48 hours.
In data set [2] the test system is MCF-7 mammospheres. As to the kind of experiment: Mammosphere formation. Type of data set: cell-based, human. The following applies: MCF-7 primary mammospheres. The procedure, abridged: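 MCF-7 cells trypsinised (0.05% trypsin/EDTA), PBS-washed twice and sieved to single cells. Diluted to 10,000 cells/mL in serum-free phenol-red-free MEBM with 5 μg/ml insulin, 20 ng/ml EGF, 20 ng/ml bFGF, 1× B27 and 0.5 μg/ml hydrocortisone, and plated on ultralow-attachment 96-well plates. Next day, test compound (ppm) or 0.6% acetone final vehicle added; medium replenished every 3–4 days. Spheres over size threshold counted per well at 5×; triplicate wells ± SD, paired t-test.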

Data set [3] concerns MDA-MB-436. As to the kind of experiment: Cell cycle analysis. The class given is cell-based, human. The following applies: MDA-MB-436, 10ppm, 48 hours.
In data set [4] the test system is MDA-MB-231 mammospheres. The data set is described as follows: Mammosphere formation. Type of data set: cell-based, human. The essentials:
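Single-cell MDA-MB-231 suspensions grown as mammospheres in serum-free phenol-red-free CnT-27 medium with growth additives on ultralow-attachment 96-well plates. Next day, test compound (ppm) or vehicle (0.6% acetone final) added; medium replenished every 3–4 days. Mammospheres above size threshold counted per well; triplicate wells, mean ± SD, two-tailed paired t-test versus vehicle.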

The subject of data set [5] is ALDH1. As to the kind of experiment: Aldefluor ALDH1 activity in mammospheres. The class given is cell-based, human. The following applies: MCF-7 primary mammospheres grown with GR-24; vehicle 6%.
In data set [6] the test system is MDA-MB-436. As to the kind of experiment: Crystal violet growth assay. Type of data set: cell-based, human. The procedure, abridged: (§1)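 Cell seeding in 96-well plates was 1500 cells/well (MDA-MB-231, MDA-MB-436, BJ fibroblasts) or 4000 (MCF-7). Next day, phenol-free DMEM with 10% charcoal-stripped FBS plus test compound at 0.5–10 ppm (1.65–33 μM) or acetone vehicle, for up to 10 days. Plates were fixed and stained 15 min with 0.5% crystal violet/25% methanol, washed, dried, and dye eluted in 0.1 M sodium citrate; absorbance 560 nm, % of vehicle, triplicates ± SD. Day-7 IC50 by linear-regression interpolation.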

The test system of data set [7] is MCF-7 secondary mammospheres. The data set is described as follows: XTT viability assay on mammospheres. Type of data set: cell-based, human. The following applies: 5 days.
Data set [8] concerns BJ fibroblasts. The data set is described as follows: Crystal violet growth assay. The class given is cell-based. The following applies: 0.5 to 10ppm, up to 10 days. The procedure, abridged:
as §1

For data set [9], the system named is MCF-7. The data set is described as follows: Crystal violet growth assay. Type of data set: cell-based, human. The procedure, abridged: as §1
Data set [10] deals with MDA-MB-231. The data set is described as follows: Crystal violet growth assay. Type of data set: cell-based, human. The essentials:
as §1

Data set [11] deals with MDA-MB-231. The data set is described as follows: Cell cycle analysis. Type of data set: cell-based, human. The following applies: 48 hours.
The subject of data set [12] is MCF10A. The data set is described as follows: Cell cycle analysis. The class given is cell-based. The following applies: 0.5-10ppm, 48 hours.
Data set [13] relates to MAPKAPK. The data set is described as follows: Immunoblot pT334 MAPKAPK. The class given is cell-based, human. The following applies: MDA-MB-231, SB203580 exposure. The essentials: (§2)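 MDA-MB-231 cells treated with test compound, e.g. 10 ppm for 1–24 h. For P38 inhibition, cells were pretreated 1 h with SB203580, then co-treated 4 h. Lysed in Tris pH 7.5/NP-40/SDS/deoxycholate buffer with phosphatase and protease inhibitors. 20–50 μg protein resolved by 10 or 12% SDS-PAGE, wet-transferred and blocked in 5% BSA/TBS-Tween. Phospho-specific primaries at 1:1000, HRP secondaries at 1:5,000, chemiluminescent detection; band densitometry.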
For orientation: Immunoblotting shows a protein as a band on a membrane.

The test system of data set [14] is ATF2. As to the kind of experiment: Immunoblot pATF2. The class given is cell-based, human. The essentials:
as §2

Data set [15] deals with MDA-MB-231. The data set is described as follows: XTT viability assay. Type of data set: cell-based, human. The following applies: MDA-MB-231, XTT. The procedure, abridged:
(§3)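 Seeding in normal growth medium in 96-well plates: 1500 cells/well for MCF10A, MDA-MB-231 and MDA-MB-436, 4000 for MCF-7. Next day, phenol-free DMEM with 10% charcoal-stripped FBS containing final concentrations of test compound or acetone vehicle, the vehicle matched to the highest dose only. After 3 days, XTT reagent 2–3 h at 37 °C. Absorbance at 450 nm minus 750 nm reference and medium blank, expressed as % of control; IC50 interpolated from sigmoidal dose–response curves.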

Data set [16] deals with MDA-MB-436. As to the kind of experiment: XTT viability assay. The class given is cell-based, human. The following applies: MDA-MB-436, XTT. The procedure, abridged: as §3
For orientation: Tetrazolium assays rely on reduction of a dye to a coloured formazan, in cell work by metabolically active cells.

The test system of data set [17] is MCF-7 mammospheres. The data set is described as follows: Integrity of mature primary mammospheres. The class given is cell-based, human. The following applies: mature MCF-7 mammospheres; for mammosphere numbers (≥100μM), percentage of vehicle treated control: 5 days of treatment, vehicle control 86.7±6.8.
Data set [18] has as its system MCF10A. The data set is described as follows: XTT viability assay. The class given is cell-based.
In data set [19] the test system is MCF-7. The data set is described as follows: XTT viability assay. The following applies: MCF-7, XTT. The class given is cell-based, human. The procedure, abridged:
as §3

For data set [20], the system named is T47D. As to the kind of experiment: XTT viability assay. Type of data set: cell-based, human.
The test system of data set [21] is BJ fibroblast. The data set is described as follows: Cell cycle analysis. Type of data set: cell-based. The following applies: 5 ppm, 48 hours.
For data set [22], the system named is MDA-MB-231 cells. The data set is described as follows: Hoechst33342 nuclear staining. The following applies: MDA-MB-231, 5-10 ppm, 24 hours, Hoechst staining. Type of data set: cell-based, human.
The subject of data set [23] is P38 MAPK. The data set is described as follows: Immunoblot pP38. Type of data set: cell-based, human. The following applies: densitometry of immunoblot. The procedure, abridged: as §2
The test system of data set [24] is MDA-MB-231 cells. The data set is described as follows: XTT viability after timed SL exposure and removal. The class given is cell-based, human. The following applies: MDA-MB-231, 5ppm and 10ppm, XTT at 24 hours. The essentials: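 MDA-MB-231 cells exposed to test compound at 5 or 10 ppm for 2, 4 or 24 h. Medium was then removed, cells washed, and growth medium without compound added. XTT viability read 24 h after treatment start, as % of vehicle controls, mean ± SD; two-tailed paired Student's t-test against vehicle.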

Some results are limits rather than exact numbers.

With `CC1=C[C@H](O/C=C2/C(=O)O[C@@H]3c4ccccc4C[C@H]23)OC1=O` [GR-24], in [1], the “change in subG1 fraction” value is “no change”. Besides, the mammosphere growth result in data set [2] (0.5ppm) is listed as “inhibited to a lesser degree”; in data set [4] (2.5ppm) it was “severely attenuated”. Further, the mammosphere formation entry was “severely attenuated” in [2] (1ppm), “completely inhibited” in [2] (2.5 –5ppm) and “completely blocked” in data set [4] (5ppm). Also, the “increase in sub-G1/apoptotic fraction compared to vehicle” value in data set [3] is 3.4 fold; in [11] (MDA-MB-231, 10ppm), 4.6 fold. In data set [5], the “ALDH activity (percentage of ALDH positive cells)” value stood at 2%. In addition, the “IC50 of long-term proliferation” value in [6] (MDA-MB-436, 7 days) worked out at 5.2 ppm; in data set [9] (MCF-7, 7 days), 5.7 ppm; in data set [10] (MDA-MB-231, 7 days), 5.7 ppm. Moreover, the IC50 in [6] (read-out: IC50 of long-term proliferation, MDA-MB-436, 7 days) turned out to be 17.2 µM; in [9] (read-out: IC50 of long-term proliferation, MCF-7, 7 days), 18.8 µM; in [10] (read-out: IC50 of long-term proliferation, MDA-MB-231, 7 days), 18.8 µM. Also, the “mammosphere viability (% of vehicle control)” value is on record as 68.6%±12.4 in data set [7] (2.5ppm) and 16.4%± 4.6 in data set [7] (5ppm, control 98.4%± 3.4). In addition, the “reduction of mammosphere viability” value in [7] (5ppm) is “approximately 80%”. Moreover, in [8], the “growth compared to vehicle” value is listed as “no significant reduction in growth”. Moreover, the “change in cell cycle distribution” value in [12] was “no change”.

Consider `C[S+]([O-])c1ccc(-c2nc(-c3ccncc3)c(-c3ccc(F)cc3)[nH]2)cc1` (stereo not drawn) [SB203580, reference compound], for which, in data set [13], the “pT334 MAPKAPK phosphorylation” value was “decreased in a dose dependent manner”. Also, the “inhibition of ATF2 phosphorylation following SL treatment” value in data set [14] (MDA-MB-231, 20 μM to 40 μM) was “did not inhibit ATF2 phosphorylation”.

For the compound `CC1=CC(O/C=C2/C(=O)c3c(c4cc(-c5scc6c5OCCO6)ccc4n3C)C2C)OC1=O` (stereo not drawn) [ST362], the “IC50 (ppm) at 72hours” value was 2.9 ppm in data set [15]; 5.9 ppm in [16]; >15 ppm in data set [18]; 8.1 ppm in data set [19]; 8.6 ppm in [20]. Moreover, in [2] (1ppm), the mammosphere formation result is reported as “significantly inhibited mammosphere formation”. Also, the mammosphere growth result in [2] (2.5ppm, 7 days) is listed as “able to block mammosphere growth”. Besides, the “mammosphere numbers (≥100μM), percentage of vehicle treated control” value in data set [17] (2.5ppm) is recorded as 6±1.7%; in data set [17] (5ppm) it was 8.3±3.5%. Further, the mammosphere morphology entry in data set [17] (5 and 2.5ppm, after 48 hours) is “looser morphology and appeared to be dissociating”. Further, the reduction in viability in data set [18] (between day 10 and 14 (so in the source)) was 20%. Also, the SubG1/poptosis in data set [21] (vehicle 0.21) is on record as 0.72; in data set [11] (MDA-MB-231, 5 ppm, vehicle 0.41), 4.17. Further, the “Cell Cycle Distribution (%) S” value in [21] (vehicle 2.510) is recorded as 1.580%; in data set [11] (MDA-MB-231, 5 ppm, vehicle 13.02), 11.90%. The “Cell Cycle Distribution (%) G2” value in [21] (vehicle 10.17) came out at 12.86%; in [11] (MDA-MB-231, 5 ppm, vehicle 24.08), 37.93%. For the same compound, the “Cell Cycle Distribution (%) G1” value in [21] (vehicle 84.25) is on record as 83.42%; in data set [11] (MDA-MB-231, 5 ppm, vehicle 60.43), 42.17%. For the same compound, in [22], the “nuclear changes indicative of apoptosis” value was “increased nuclear condensation and fragmentation”. Moreover, the “increase in pP38 levels compared to vehicle” value in data set [23] (MDA-MB-231, 4 hours) was determined as 5 fold; in data set [23] (MDA-MB-231, 8 hours), 13 fold. Also, the “cell viability after 2 hours exposure” value in data set [24] (SL removed) is given as “No changes in cell viability”. Moreover, the “cell viability after 4 hours exposure” value in data set [24] (SL removed, p<0.01) is on record as “significant decrease in viability”. Moreover, the “cell viability after continual exposure (24h) compared to 4 hours exposure” value in data set [24] (p<0.001) is listed as “greater reduction in cell viability”. For the same compound, the “phosphorylation of ATF2” value in data set [14] (MDA-MB-231, immunoblot, SL treatment 4-8 hours) is recorded as “induced”.
